NSD2 inh: blocks human histone methyltransferase NSD2 | inhibition, % at 12.5 µM | 310,000 compounds, 0.54% hits | AID 743445 | NSD2 peptide methylation, AlphaScreen, 120 min | O96028; in the data active = inhibition above about 50%
Casp6 inh: caspase-6 (human) enzyme inhibition; 350,000 compounds, 0.53% hits; inhibition, % at 12.5 µM; P55212; purified caspase-6, Z-VEID-R110 cleavage fluorescence;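 active = mean inhibition across replicates at least about 35%, with every replicate also reaching that limit, limit read from the data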
Target sequence (P55212 24-179 limits assumed): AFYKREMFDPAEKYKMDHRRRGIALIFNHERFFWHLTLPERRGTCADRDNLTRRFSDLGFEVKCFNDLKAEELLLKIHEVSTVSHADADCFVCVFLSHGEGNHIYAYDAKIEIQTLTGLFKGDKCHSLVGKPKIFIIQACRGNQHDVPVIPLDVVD
Target sequence (P55212 194-293 limits assumed): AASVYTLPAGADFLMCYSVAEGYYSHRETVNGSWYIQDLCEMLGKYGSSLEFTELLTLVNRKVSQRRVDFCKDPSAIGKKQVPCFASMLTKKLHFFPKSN
MITF act: increases MITF-driven TRPM1 promoter luciferase signal. SK-MEL-5 TRPM1-promoter luciferase, 24 h; % of positive control, neutral wells = 0. activation, % at 12.5 µM. 300,000 compounds, 0.75% hits. AID 588334;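 active = mean activation of at least 80% with every replicate also reaching 80%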
Wnt act: activates Wnt/beta-catenin signaling in a reporter cell assay | 300,000 compounds, 1.2% hits | activator, plate reader | activation, % at 9.35 µM | AID 743398; in the data active = activation above about 30%, passing the limit was not always enough
Xi reactivation: X-chromosome reactivation activator. 360,000 compounds, 0.055% hits. AID 743238. activation, % at 7.58 µM. XiGFP mouse fibroblasts, % GFP-positive cells imaging, 3 d; cells co-treated with 5-aza-dC sensitizer; scaled so ellipticine positive control = 100%;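 active = mean normalized replicate activation at least 10% and every replicate at or above 10%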
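Assay system: SV40-immortalized XiGFP fibroblast cells, line 68-5-11; buffer or medium: DMEM plus 5-aza-dC sensitizer; compound: one concentration, pinned; timing: compounds 3 days, fix/stain 15 min at room temperature; benchmarks: positive control ellipticine, 6 µM final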
esBAF inh: SWI/SNF esBAF complex inhibition. AID 602393. 350,000 compounds, 2% hits. mouse ES cells, Bmi1-luciferase knock-in reporter, 24 h; 100% = twice the neutral-well signal. reporter increase, % at 12.5 µM; in the data active = activation above about 40%;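 also: a rise in the Bmi1 reporter signal indicates esBAF inhibition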
Hits are given with their value. This is a sample that favours compounds with a hit; in the whole collection about 3% have one here.

`C=CCc1cccc(/C=N/NC(=O)c2ccccc2OC)c1O` gave NSD2 inh inactive, Casp6 inh inactive, MITF act inactive, Wnt act inactive, Xi reactivation inactive and esBAF inh 44.
`CC(C)Sc1nnc(Nc2ccccc2)s1` gave NSD2 inh inactive, MITF act inactive, Wnt act inactive and esBAF inh 43.0.
O=[N+]([O-])c1ccc(O)c(/C=N/Nc2ccccc2Cl)c1 was read as NSD2 inh inactive, Casp6 inh inactive, MITF act inactive, Wnt act inconclusive, Xi reactivation inactive and esBAF inh 47.1.
COc1cc(-c2ccc3c(=O)c4ccccc4sc3c2)cc(OC)c1OC was read as Casp6 inh inactive, MITF act inactive, Wnt act inactive, Xi reactivation inactive and esBAF inh 47.
Screening Cc1ccc(C(=O)NNC(=O)C2CCN(S(=O)(=O)c3ccc(C)cc3)CC2)cc1 returned NSD2 inh inactive, Casp6 inh inactive, MITF act inactive, Wnt act inactive and Xi reactivation inactive.
For CC(=O)OCC1=C(C(=O)O)N2C(=O)C(NC(=O)c3ccc(F)cc3)C2SC1 (configuration not stated) the results were NSD2 inh inactive, Casp6 inh inactive, MITF act inactive, Wnt act inactive and Xi reactivation inactive.
For Cn1c(=O)c2cn3c(c2n(C)c1=O)C(c1ccccc1)CC(c1ccccc1)=N3 (configuration not stated) the results were NSD2 inh inactive, MITF act inactive, Wnt act inactive and esBAF inh 77.
Screening COc1cccc(NC(=O)N2[C@@H]3CNC[C@H]2C3c2ccc(/C=C/c3ccccc3)cc2)c1 (some centres not stated) returned Casp6 inh inactive and Xi reactivation inactive.
For CN1CCN(C(=O)c2ccccc2-c2nc(-c3ccccc3)no2)CC1 the results were NSD2 inh inactive, MITF act inactive, Wnt act inactive and esBAF inh 48.4.
Cc1cc(OC(C)C(N)=O)nc(-c2ccccc2)n1 (configuration not stated) was read as NSD2 inh inactive, Casp6 inh inactive, MITF act inactive, Wnt act 39, Xi reactivation inactive and esBAF inh inactive.
Screening COc1ccc(-c2nc3ccccc3s2)cc1 returned NSD2 inh inactive, Casp6 inh inactive, MITF act inactive, Wnt act inactive and Xi reactivation inactive.
C[C@@H]1CCCCO[C@H](CN(C)C(=O)Cc2ccccc2)[C@H](C)CN([C@H](C)CO)C(=O)c2cc(NS(=O)(=O)c3ccccc3)ccc2O1 was read as Casp6 inh inactive, Xi reactivation inactive and esBAF inh inactive.
Screening O=C(NCC1CC1)[C@H]1[C@H](CO)[C@H]2Cn3c(ccc(-c4cccnc4)c3=O)[C@@H]1N2C(=O)C1CCCCC1 returned Casp6 inh inactive, Xi reactivation inactive and esBAF inh inactive.
For CCOc1ccc(-c2n[nH]c(=S)n2Cc2ccccc2)cc1 the results were NSD2 inh inactive, Casp6 inh 37.2, Wnt act inactive, Xi reactivation inactive and esBAF inh inactive.
`CC(=O)N(c1ccccc1)c1nnc(-c2cnc(C)cn2)s1` gave NSD2 inh inactive, Casp6 inh inactive, MITF act 98, Wnt act inactive and Xi reactivation inactive.
c1ccc(-c2csc(N3CCN(c4ccccn4)CC3)n2)cc1 was read as NSD2 inh inactive, Casp6 inh inactive, MITF act inactive, Wnt act inconclusive and esBAF inh 61.
Screening COCC(=O)Nc1ccc2c(c1)OC[C@@H](C)N(CC1CCCCC1)C[C@@H](C)[C@H](OC)CN(C)C2=O returned Xi reactivation inactive.
For CC(C)c1ccc2c(c1)C(c1ccc(N3CCOCC3)cc1)=NNC(c1cccs1)=N2 the results were NSD2 inh inactive, Wnt act inactive and esBAF inh 65.2.
O=C(/C=C/c1ccccc1)Nc1cccc(C(=O)NCCCCc2ccccc2)c1 was read as Casp6 inh inactive, MITF act inactive, Wnt act inactive, Xi reactivation inactive and esBAF inh 43.2.
For Cc1ccc(O)c(NC(=O)c2cc(-c3ccc(F)cc3)on2)c1 the results were NSD2 inh inactive, Casp6 inh inactive, MITF act inactive, Wnt act inactive, Xi reactivation inactive and esBAF inh inactive.
For C[C@H](CO)N1C[C@H](C)[C@H](CN(C)S(=O)(=O)c2ccccc2)Oc2c(NC(=O)c3ccncc3)cccc2C1=O the results were Casp6 inh inactive, Xi reactivation inactive and esBAF inh inactive.
For COc1ccc(S(=O)(=O)Nc2ccc3c(c2)C(=O)N([C@@H](C)CO)C[C@@H](C)[C@@H](CN(C)C(=O)c2ccccc2)OCCCC[C@@H](C)O3)cc1 the results were Casp6 inh inactive, Xi reactivation inactive and esBAF inh inactive.
COc1ccc(NC(=O)N(C)C[C@@H]2Oc3ncc(C#CCN(C)C)cc3C(=O)N([C@H](C)CO)C[C@H]2C)cc1 was read as Casp6 inh inactive, Xi reactivation inactive and esBAF inh inactive.
`O=C(Cc1ccccn1)NCC[C@@H]1CC[C@@H](NS(=O)(=O)c2ccc(Cl)cc2)[C@H](CO)O1` gave Casp6 inh inactive, Xi reactivation inactive and esBAF inh inactive.
`CC(C)NC(=O)Nc1ccc2c(c1)C(=O)N(C)C[C@H](C)[C@@H](CN(C)S(C)(=O)=O)O2` gave Xi reactivation inactive.
For CC1(C)NC(=O)N(CCCCOc2ccc3ccccc3c2Cl)C1=O the results were NSD2 inh inactive, MITF act inactive and esBAF inh 53.
Cc1ccc(CONC(=O)c2ccc(C)cc2)cc1 was read as NSD2 inh inactive, Casp6 inh inactive, MITF act 95, Wnt act 38, Xi reactivation inactive and esBAF inh 44.
For CN(C(=O)c1ccco1)c1nc(-c2ccccc2)cs1 the results were NSD2 inh inactive, Casp6 inh inactive, MITF act 129.9, Wnt act inactive, Xi reactivation inactive and esBAF inh 44.2.
Screening CN(C)CCCC1Sc2ccccc2Sc2ccccc21 (configuration not stated) returned NSD2 inh inactive, Casp6 inh inactive, Wnt act inactive and Xi reactivation inactive.
`CCOC(=O)C(=NC(C)(C)C)NNc1cc(Cl)ccc1Cl` gave NSD2 inh inactive, MITF act inactive, Wnt act inactive and Xi reactivation inactive.
For Cc1noc(C)c1NC(=O)Nc1cccc2c1O[C@@H](CN(C)C(=O)NC1CCCCC1)[C@H](C)CN([C@@H](C)CO)C2=O the results were Casp6 inh inactive, Xi reactivation inactive and esBAF inh inactive.
`CC(C)CN1C(=O)c2ccc(NC(=O)C3CC3)cc2C1=O` gave NSD2 inh inactive, Casp6 inh inactive, MITF act inactive, Wnt act inactive, Xi reactivation inactive and esBAF inh inactive.

Source: PubChem BioAssay (Broad Institute)
